# Source: ChEMBL document CHEMBL1649420, “Identifying chelators for metalloprotein inhibitors using a fragment-based approach” (J Med Chem, 2011)
# How the values were obtained:
# [1] = biological target: Stromelysin-1 (Homo sapiens) (UniProt P08254); settings: at 1 mM;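 further: recombinant enzyme, inhibition read after a 30 min incubation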
# [2] = biological target: Neutrophil collagenase (Homo sapiens) (UniProt P22894); settings: at 1 mM;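 further: recombinant human MMP8 enzyme, percent inhibition read after 30 min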
# Chain of Neutrophil collagenase (Homo sapiens) (P22894 101-467 limits assumed): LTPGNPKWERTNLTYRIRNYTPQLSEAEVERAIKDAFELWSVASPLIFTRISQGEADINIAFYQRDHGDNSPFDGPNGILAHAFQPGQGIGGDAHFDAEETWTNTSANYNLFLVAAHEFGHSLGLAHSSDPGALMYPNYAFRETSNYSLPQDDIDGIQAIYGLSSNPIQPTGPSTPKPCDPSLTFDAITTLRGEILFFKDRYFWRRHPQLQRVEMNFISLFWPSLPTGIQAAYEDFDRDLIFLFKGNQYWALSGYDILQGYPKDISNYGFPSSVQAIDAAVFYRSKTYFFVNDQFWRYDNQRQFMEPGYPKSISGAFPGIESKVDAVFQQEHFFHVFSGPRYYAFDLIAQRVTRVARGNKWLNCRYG
# [3] = biological target: T1, Tyrosinase (Agaricus bisporus) (UniProt O42713); settings: at 1 mM;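 further: inhibition measured at 10 min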
# T1 sequence (whole entry): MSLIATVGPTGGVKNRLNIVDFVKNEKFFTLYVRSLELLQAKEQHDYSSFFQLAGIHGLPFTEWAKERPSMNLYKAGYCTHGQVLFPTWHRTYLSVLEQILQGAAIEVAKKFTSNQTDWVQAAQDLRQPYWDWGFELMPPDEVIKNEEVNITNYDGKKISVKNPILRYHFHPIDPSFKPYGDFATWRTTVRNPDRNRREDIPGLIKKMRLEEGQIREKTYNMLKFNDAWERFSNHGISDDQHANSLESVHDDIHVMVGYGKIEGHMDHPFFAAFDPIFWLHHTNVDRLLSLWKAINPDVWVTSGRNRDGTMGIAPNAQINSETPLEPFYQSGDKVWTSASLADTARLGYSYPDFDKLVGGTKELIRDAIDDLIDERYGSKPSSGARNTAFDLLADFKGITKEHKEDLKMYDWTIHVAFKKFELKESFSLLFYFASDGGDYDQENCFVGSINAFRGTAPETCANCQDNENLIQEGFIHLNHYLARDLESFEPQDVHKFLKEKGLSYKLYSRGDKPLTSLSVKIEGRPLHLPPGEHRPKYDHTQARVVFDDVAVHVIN
# [4] = biological target: T2, Polyunsaturated fatty acid 5-lipoxygenase (Homo sapiens) (UniProt P09917); assay: Inhibition of human recombinant 5-lipoxygenase at 1 mM after 10 mins by fluorescence assay
# T2 sequence (whole entry): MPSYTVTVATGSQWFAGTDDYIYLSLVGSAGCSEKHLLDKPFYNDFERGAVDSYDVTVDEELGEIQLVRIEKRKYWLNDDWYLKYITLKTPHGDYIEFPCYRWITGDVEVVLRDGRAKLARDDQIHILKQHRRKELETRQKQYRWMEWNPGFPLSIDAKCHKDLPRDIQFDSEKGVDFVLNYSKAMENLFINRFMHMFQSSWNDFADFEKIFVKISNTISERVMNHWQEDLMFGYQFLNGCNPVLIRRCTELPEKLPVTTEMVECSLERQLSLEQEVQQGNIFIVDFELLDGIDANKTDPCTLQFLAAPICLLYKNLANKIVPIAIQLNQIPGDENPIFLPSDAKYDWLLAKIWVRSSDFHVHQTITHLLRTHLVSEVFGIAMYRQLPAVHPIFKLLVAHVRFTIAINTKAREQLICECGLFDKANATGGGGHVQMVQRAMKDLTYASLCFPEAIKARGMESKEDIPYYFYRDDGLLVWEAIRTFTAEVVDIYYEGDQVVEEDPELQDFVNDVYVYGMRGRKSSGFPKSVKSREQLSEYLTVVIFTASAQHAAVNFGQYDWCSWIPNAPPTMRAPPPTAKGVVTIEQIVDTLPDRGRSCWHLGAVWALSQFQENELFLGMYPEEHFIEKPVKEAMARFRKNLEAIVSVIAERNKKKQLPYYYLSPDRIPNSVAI
# [5] = biological target: T3, 72 kDa type IV collagenase (Homo sapiens, UniProt P08253); settings: at 1 mM
# Target sequence in this assay (P08253 110-660 limits assumed): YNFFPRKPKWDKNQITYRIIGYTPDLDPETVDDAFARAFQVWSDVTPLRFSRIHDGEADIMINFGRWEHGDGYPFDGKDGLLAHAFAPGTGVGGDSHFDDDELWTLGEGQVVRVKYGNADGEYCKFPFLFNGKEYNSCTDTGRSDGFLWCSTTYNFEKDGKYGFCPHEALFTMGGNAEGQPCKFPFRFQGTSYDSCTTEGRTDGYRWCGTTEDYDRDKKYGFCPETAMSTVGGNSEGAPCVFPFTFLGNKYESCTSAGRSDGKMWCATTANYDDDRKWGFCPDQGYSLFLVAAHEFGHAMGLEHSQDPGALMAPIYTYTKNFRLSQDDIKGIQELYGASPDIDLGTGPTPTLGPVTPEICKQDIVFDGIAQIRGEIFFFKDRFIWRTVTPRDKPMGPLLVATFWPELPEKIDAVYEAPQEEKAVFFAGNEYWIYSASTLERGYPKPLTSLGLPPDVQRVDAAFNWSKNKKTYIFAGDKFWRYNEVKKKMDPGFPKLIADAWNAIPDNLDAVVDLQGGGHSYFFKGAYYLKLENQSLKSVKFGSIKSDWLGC
# [6] = biological target: T3, 72 kDa type IV collagenase; assay: Inhibition of human recombinant MMP2 after 30 mins
# How it was run: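 Enzyme (1.16 U) preincubated 30 min at 37 °C with fragment in 50 mM HEPES, 10 mM CaCl2, 0.05% Brij-35, pH 7.5. Fluorogenic Mca peptide substrate (4 μM final) then added. Rate of fluorescence increase compared with no-inhibitor control (100%). Single-point 25 μM final for the 8-hydroxyquinoline sublibrary. IC50 fitted to dose-response curves from serial dilutions of DMSO stocks.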
# Target sequence in this assay (P08253 whole entry): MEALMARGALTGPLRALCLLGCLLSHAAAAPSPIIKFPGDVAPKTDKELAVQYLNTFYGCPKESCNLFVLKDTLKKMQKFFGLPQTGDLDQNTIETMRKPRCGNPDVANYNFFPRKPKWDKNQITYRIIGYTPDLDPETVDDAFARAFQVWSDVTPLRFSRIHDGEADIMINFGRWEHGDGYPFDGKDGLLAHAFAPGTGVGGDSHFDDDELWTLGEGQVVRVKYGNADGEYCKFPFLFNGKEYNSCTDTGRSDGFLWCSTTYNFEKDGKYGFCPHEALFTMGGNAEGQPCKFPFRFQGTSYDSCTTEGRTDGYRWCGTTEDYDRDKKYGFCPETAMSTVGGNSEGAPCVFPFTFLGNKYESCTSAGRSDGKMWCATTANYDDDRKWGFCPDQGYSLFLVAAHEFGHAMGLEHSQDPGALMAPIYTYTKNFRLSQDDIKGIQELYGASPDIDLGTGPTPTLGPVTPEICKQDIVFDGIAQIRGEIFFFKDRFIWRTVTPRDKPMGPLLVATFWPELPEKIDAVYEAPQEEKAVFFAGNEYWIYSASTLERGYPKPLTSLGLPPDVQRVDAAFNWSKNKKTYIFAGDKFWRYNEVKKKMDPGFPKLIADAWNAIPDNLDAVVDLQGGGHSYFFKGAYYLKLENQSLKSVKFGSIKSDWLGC
# Chain of Stromelysin-1 (Homo sapiens) (P08254 100-477 limits assumed): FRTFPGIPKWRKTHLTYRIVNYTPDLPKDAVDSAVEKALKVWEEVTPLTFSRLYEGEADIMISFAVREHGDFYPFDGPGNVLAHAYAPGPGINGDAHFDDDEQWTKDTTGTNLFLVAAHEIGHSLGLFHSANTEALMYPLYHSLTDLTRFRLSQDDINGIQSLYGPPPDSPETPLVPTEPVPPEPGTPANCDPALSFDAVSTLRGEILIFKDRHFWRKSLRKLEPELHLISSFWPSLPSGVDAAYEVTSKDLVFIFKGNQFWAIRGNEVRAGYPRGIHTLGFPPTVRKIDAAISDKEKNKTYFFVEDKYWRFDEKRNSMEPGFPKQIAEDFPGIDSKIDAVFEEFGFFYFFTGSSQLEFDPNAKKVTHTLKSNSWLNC
SMILES,inhibition [1] [%],inhibition [2] [%],inhibition [3] [%],inhibition [4] [%],inhibition [5] [%],IC50 [6] [µM]
O=C(O)c1ncccc1O,56,56,87,17,58,
O=C(O)c1ccc(F)cc1O,-2,4,97,31,-8,
O=C(O)c1cccc(O)c1O,-1,10,88,80,-1,
O=C(O)c1ccccc1O,-2,14,97,20,12,
Oc1ncccn1,49,100,92,8,24,
Cc1cc(O)nc(O)n1,7,11,-4,24,-7,
O=C(O)c1ccccn1,99,30,74,16,25,
O=C(O)c1nccc2ccccc12,67,13,72,18,42,
O=C(O)c1cccc[n+]1[O-],18,21,88,31,1,
O=C(O)c1cccc(C(=O)O)n1,54,17,99,31,-6,
O=C(O)c1cc(F)ccc1O,-2,-1,98,49,-2,
Cn1cccc(O)c1=O,-3,13,-6,88,4,
Cc1cc(O)nc(C)n1,6,11,-10,26,2,
O=c1cccccc1O [TROPOLONE],95,100,90,-3,89,146
Nc1[nH]cnc2ncnc1-2,10,9,11,9,-1,
O=c1occcc1O,72,68,77,77,66,
Cc1ccc(S(N)(=O)=O)cc1,-5,9,70,25,-2,
Cc1cc(=O)c(O)co1,29,31,86,80,37,

SMILES,inhibition [1] [%],inhibition [2] [%],inhibition [3] [%],inhibition [4] [%],inhibition [5] [%],IC50 [6] [µM]
Nc1ccc(C(=O)O)c(O)c1,4,8,55,60,-1,
O=C(O)c1cccc(Br)n1,18,1,90,29,-4,
Cc1occ(O)c(=O)c1C(=O)O,80,55,96,80,56,
CCCCc1ccc(C(=O)O)nc1,80,47,75,23,43,
O=c1ccocc1O,35,43,38,81,48,
O=C(O)c1ccc(C(=O)O)nc1,91,-1,98,31,-5,
Cc1cccc(C(=O)O)c1O,13,18,96,22,1,
Cc1cc(=O)c(O)c(CCl)o1,59,47,96,72,44,
O=c1cc(CCl)occ1O,68,59,94,87,65,
[O-][n+]1cccc2cccc(O)c21,81,64,29,66,62,
c1ccc(CNCc2ccccn2)nc1,93,100,69,29,100,
CC(=O)C(C)C(C)=O,-1,3,67,64,-3,
CCn1ccc(=O)c(O)c1C,-8,29,9,80,16,
C1CNCCNCCN1,48,104,68,25,100,
Cc1nc(O)nc(O)c1C,10,2,32,33,5,
Cc1ccc(O)c(C(=O)O)c1,76,26,98,17,65,
CC(=O)C1CCCC1=O (stereo unspecified),4,37,83,79,20,
Nc1cc(=O)nc(N)[nH]1,14,4,18,65,6,
